# Results reported in ChEMBL document CHEMBL1149790, “Synthesis of some novel thiourea derivatives obtained from 5-[(4-aminophenoxy)methyl]-4-alkyl/aryl-2,4-dihydro-3H-1,2,4-triazole-3-thiones and evaluation as antiviral/anti-HIV and anti-tuberculosis agents” (Eur J Med Chem, 2008).
# Tests used:
# Punta Toro virus = assay: Antiviral activity against Punta Toro virus in african green monkey Vero cells assessed as reduction of virus-induced cytopathogenicity; format: functional
# In short: (§1)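 Confluent cell monolayers (E6SM, HEL, HeLa or Vero, per line) inoculated with 100 CCID50 virus; 1 h adsorption, residual virus removed, then incubated with compound at 400, 200, 100 … µg/ml. Cytopathicity scored once complete in untreated virus controls; MIC = concentration inhibiting virus-induced cytopathicity.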
# [1] = test system: Vesicular stomatitis virus; assay: Antiviral activity against in Vesicular stomatitis virus in human HEL cells assessed as reduction of virus-induced cytopathogenicity; format: functional; in short: as §1
# [2] = Cytotoxicity against human MT4 cells by MTT assay; format: cell-based
# In short: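 Mock-infected MT-4 cells (6 × 10⁵ cells/ml) with serial five-fold compound dilutions in triplicate; MTT reduction read at 540 and 690 nm after 5 days, median OD of three wells; CC50 = concentration reducing OD540 of mock-infected control by 50%.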
# [3] = Cytotoxicity against human HeLa cells; format: cell-based
# In short: (§2)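 Uninfected cell cultures exposed to test compounds alongside antiviral assays; minimum cytotoxic concentration (MCC) = concentration causing a microscopically detectable alteration of cell morphology.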
# [4] = test system: Vesicular stomatitis virus; assay: Antiviral activity against vesicular stomatitis virus in human HeLa cells assessed as inhibition of virus-induced cytopathogenicity; format: functional; in short: as §1
# [5] = Cytotoxicity against human HEL cells assessed as alteration of cell morphology; format: cell-based; in short: as §2
# Coxsackievirus B4 [6] = assay: Antiviral activity against Coxsackie virus B4 in human HeLa cells assessed as inhibition of virus-induced cytopathogenicity; format: functional; settings: Enterovirus B; in short: as §1
# Vero = assay: Cytotoxicity against african green monkey Vero cells; format: cell-based; settings: chlorocebus sabaeus; in short: as §2
# [7] = test system: Human immunodeficiency virus 2; assay: Antiviral activity against HIV2 ROD in human MT4 cells assessed as protection against virus-induced cytopathogenicity by MTT assay; format: functional, organism-based; parameters: Activity: concentration or dose not given beside the values; settings: for IC50: Human immunodeficiency virus 2, ROD, MT4
# In short: (§3)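 MT-4 cells at 6 × 10⁵ cells/ml infected with HIV-1 IIIB or HIV-2 ROD at 100–300 CCID50; compounds in serial five-fold dilutions, triplicate mock- and virus-infected wells. MTT viability read at 540 and 690 nm after 5 days, median OD of three wells; EC50 = 50% protection from viral cytopathic effect.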
# Human alphaherpesvirus 1 [8] = assay: Antiviral activity against thymidine kinase deficient and acyclovir resistant HSV1 KOS in human E6SM cells assessed as reduction of virus-induced cytopathogenicity; format: functional; settings: Human alphaherpesvirus 1, KOS; in short: as §1
# Human alphaherpesvirus 1 [9] = assay: Antiviral activity against HSV1 KOS in human HEL cells assessed as reduction of virus-induced cytopathogenicity; format: functional; settings: Human alphaherpesvirus 1, KOS; in short: as §1
# Human alphaherpesvirus 2 [10] = assay: Antiviral activity against HSV2 G in human E6SM cells assessed as reduction of virus-induced cytopathogenicity; format: functional; settings: Human alphaherpesvirus 2, G; in short: as §1
# Human alphaherpesvirus 2 [11] = assay: Antiviral activity against HSV2 G in human HEL cells assessed as reduction of virus-induced cytopathogenicity; format: functional; settings: Human alphaherpesvirus 2, G; in short: as §1
# Human alphaherpesvirus 1 [12] = assay: Antiviral activity against thymidine kinase deficient and acyclovir resistant HSV1 KOS in human HEL cells assessed as reduction of virus-induced cytopathogenicity; format: functional; settings: Human alphaherpesvirus 1, KOS; in short: as §1
# [13] = test system: Respiratory syncytial virus; assay: Antiviral activity against respiratory syncytial virus in human HeLa cells assessed as inhibition of virus-induced cytopathogenicity; format: functional; in short: as §1
# Coxsackievirus B4 [14] = assay: Antiviral activity against Coxsackie virus B4 in african green monkey Vero cells assessed as reduction of virus-induced cytopathogenicity; format: functional; settings: Enterovirus B; in short: as §1
# Human respirovirus 3 = assay: Antiviral activity against Parainfluenza 3 virus in african green monkey Vero cells assessed as reduction of virus-induced cytopathogenicity; format: functional; in short: as §1
# [15] = Cytotoxicity against human E6SM cells; format: cell-based; settings: E6SM cells; in short: as §2
# [16] = test system: Vesicular stomatitis virus; assay: Antiviral activity against in Vesicular stomatitis virus in human E6SM cells assessed as reduction of virus-induced cytopathogenicity; format: functional; in short: as §1
# [17] = test system: Human immunodeficiency virus 1; assay: Antiviral activity against HIV1 3B in human MT4 cells assessed as protection against virus-induced cytopathogenicity by MTT assay; format: functional, organism-based; parameters: Activity: concentration or dose not given beside the values; settings: for IC50: Human immunodeficiency virus 1, 3B, MT4; in short: as §3
# Human alphaherpesvirus 1 [18] = assay: Antiviral activity against HSV1 KOS in human E6SM cells assessed as reduction of virus-induced cytopathogenicity; format: functional; settings: Human alphaherpesvirus 1, KOS; in short: as §1
# [19] = test system: Mammalian orthoreovirus 1; assay: Antiviral activity against Reo virus 1 in african green monkey Vero cells assessed as reduction of virus-induced cytopathogenicity; format: functional; in short: as §1
# Sindbis virus = assay: Antiviral activity against Sindbis virus in african green monkey Vero cells assessed as reduction of virus-induced cytopathogenicity; format: functional; in short: as §1
Compound,MIC (Punta Toro virus) [µg/mL],MIC [1] [µg/mL],CC50 [2] [µg/mL],MCC [3] [µg/mL],MIC [4] [µg/mL],MCC [5] [µg/mL],MIC (Coxsackievirus B4 [6]) [µg/mL],Activity (Vero),Activity [7] [%],IC50 [7] [µg/mL],MIC (Human alphaherpesvirus 1 [8]) [µg/mL],MIC (Human alphaherpesvirus 1 [9]) [µg/mL],MIC (Human alphaherpesvirus 2 [10]) [µg/mL],MIC (Human alphaherpesvirus 2 [11]) [µg/mL],MIC (Human alphaherpesvirus 1 [12]) [µg/mL],MIC [13] [µg/mL],MIC (Coxsackievirus B4 [14]) [µg/mL],MIC (Human respirovirus 3) [µg/mL],MCC [15] [µg/mL],MIC [16] [µg/mL],further results
C=CCNC(=S)Nc1ccc(-c2nnc(SCc3ccc(Cl)cc3Cl)n2C)cc1,> 16,> 16,116,400,> 80,80,> 80,80 µg/mL,5,> 116,> 16,> 16,> 16,> 16,> 16,> 80,> 16,> 16,80,> 16,Activity [17]: 0.5%; IC50 [17]: > 116 µg/mL; MIC (Human alphaherpesvirus 1 [18]): > 16 µg/mL; MIC [19]: > 16 µg/mL; MIC (Sindbis virus): > 16 µg/mL
CCNC(=S)Nc1ccc(-c2n[nH]c(=S)n2-c2ccccc2)cc1,> 80,> 3.2,91.3,≥ 80,> 80,≥ 3.2,> 80,>= 80 ug ml-1,3,> 91.3,> 3.2,> 3.2,> 3.2,> 3.2,> 3.2,> 80,> 80,> 80,≥ 3.2,> 3.2,Activity [17]: 5.5%; IC50 [17]: > 91.3 µg/mL; MIC (Human alphaherpesvirus 1 [18]): > 3.2 µg/mL; MIC [19]: > 80 µg/mL; MIC (Sindbis virus): > 80 µg/mL
C=CCNC(=S)Nc1ccc(-c2n[nH]c(=S)n2C)cc1,> 80,> 80,78.2,400,> 80,400,> 80,400 µg/mL,1,> 78.2,240,240,240,240,240,> 80,> 80,> 80,400,> 80,Activity [17]: 9.5%; IC50 [17]: > 78.2 µg/mL; MIC (Human alphaherpesvirus 1 [18]): 240 µg/mL; MIC [19]: > 80 µg/mL; MIC (Sindbis virus): > 80 µg/mL
CNC(=S)Nc1ccc(-c2n[nH]c(=S)n2-c2ccccc2)cc1,> 80,> 80,94.4,≥ 400,> 400,400,> 400,>= 80 ug ml-1,0,> 94.4,240,240,> 80,> 80,240,> 400,> 80,> 80,400,> 80,Activity [17]: 23.5%; IC50 [17]: > 94.4 µg/mL; MIC (Human alphaherpesvirus 1 [18]): 240 µg/mL; MIC [19]: > 80 µg/mL; MIC (Sindbis virus): > 80 µg/mL
CCNC(=S)Nc1ccc(-c2n[nH]c(=S)n2C)cc1,> 80,> 400,82.4,400,> 80,≥ 400,> 80,400 µg/mL,0,> 82.4,240,240,240,240,240,> 80,> 80,> 80,≥ 400,> 400,Activity [17]: 3%; IC50 [17]: > 82.4 µg/mL; MIC (Human alphaherpesvirus 1 [18]): 240 µg/mL; MIC [19]: > 80 µg/mL; MIC (Sindbis virus): > 80 µg/mL
C=CCNC(=S)Nc1ccc(-c2n[nH]c(=S)n2CC=C)cc1,> 80,> 80,65.4,400,> 80,≥ 80,> 80,>= 80 ug ml-1,0,> 65.4,240,> 80,> 80,> 80,240,> 80,> 80,> 80,≥ 80,> 80,Activity [17]: 6.5%; IC50 [17]: > 65.4 µg/mL; MIC (Human alphaherpesvirus 1 [18]): > 80 µg/mL; MIC [19]: > 80 µg/mL; MIC (Sindbis virus): > 80 µg/mL
